Screens (PubChem)
ADAM17 inh: ADAM17 inhibitors, primary screen, biochemical, QFRET | actives 0.83% (n = 370,000) | Disintegrin and metalloproteinase domain-containing protein 17 (Homo sapiens), P78536 | recombinant ADAM17, EDANS/DABCYL FRET peptide cleavage | inhibition, % at 6.95 µM;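 active means inhibition above the mean of compounds lying between control limits plus 3 SD, set per campaign, cut at about 8.5% in these data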
Target sequence (P78536 215-824 limits assumed): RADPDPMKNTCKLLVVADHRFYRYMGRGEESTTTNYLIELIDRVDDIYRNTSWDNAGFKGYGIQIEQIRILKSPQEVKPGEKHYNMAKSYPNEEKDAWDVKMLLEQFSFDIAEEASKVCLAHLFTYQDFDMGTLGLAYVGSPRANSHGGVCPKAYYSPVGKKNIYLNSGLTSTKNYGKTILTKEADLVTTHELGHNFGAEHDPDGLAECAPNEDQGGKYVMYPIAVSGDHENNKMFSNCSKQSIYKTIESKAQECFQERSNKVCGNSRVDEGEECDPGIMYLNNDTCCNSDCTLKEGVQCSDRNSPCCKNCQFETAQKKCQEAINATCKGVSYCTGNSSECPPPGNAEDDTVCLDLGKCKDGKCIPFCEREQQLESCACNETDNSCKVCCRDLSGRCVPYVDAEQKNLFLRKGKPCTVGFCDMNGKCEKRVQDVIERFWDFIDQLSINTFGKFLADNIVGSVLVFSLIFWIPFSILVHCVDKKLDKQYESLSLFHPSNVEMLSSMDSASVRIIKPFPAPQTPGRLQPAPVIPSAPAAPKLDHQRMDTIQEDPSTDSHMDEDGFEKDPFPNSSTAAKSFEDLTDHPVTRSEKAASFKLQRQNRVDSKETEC
MT1-MMP act inh: blockers of MT1-MMP proenzyme processing, primary screen, HT1080 RFP-PRO-GFP cells, GFP/RFP fluorescence; Matrix metalloproteinase-14 (Homo sapiens), P50281; GFP/RFP ratio fluorescence, overnight; percent of plate control window, DMSO zero; GFP/RFP ratio change, % at 20 µM; actives 0.061% (n = 360,000); AID 651647, 2012;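 active means GFP/RFP ratio change of at least 30% with cell ATP level not reduced by more than half and red fluorescence within 50% of control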
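Assay system – RFP-PRO-GFP reporter HT1080 cells · Compound dosing – single dose of 20 µM compound, 1% DMSO final · Incubation – overnight compound exposure at 37 °C · Measure – GFP/RFP fluorescence ratio · Benchmarks – DMSO wells and RFP-L50D-GFP cells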
ADAM10 inh: human ADAM10 inhibitors, primary screen, biochemical, QFRET, HTS. Disintegrin and metalloproteinase domain-containing protein 10 (Homo sapiens), O14672. recombinant ADAM10, EDANS/DABCYL FRET peptide cleavage, 3 h. inhibition, % at 7 µM. actives 0.62% (n = 370,000);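 active means inhibition above a per-campaign cutoff equal to the mean of compounds falling between control-based bounds plus 3 SD, cut at about 20% in these data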
DDE Tn6 FP inh: inhibitors of Tn6 peptide binding to fibrin DD(E), primary screen, biochemical, fluorescence polarization, human fibrin, Tn6 probe. Fibrinogen beta chain (Homo sapiens), P02675. Fibrin DD(E) TRITC-Tn6 fluorescence polarization displacement. inhibition, % at 8.3 µM. actives 0.21% (n = 370,000);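 active means inhibition above a per-campaign cutoff: mean of compounds within control limits plus 3 SD, cut at about 15% in these data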
Tn7 DDE FP: inhibitors of Tn7 peptide binding to fibrin DD(E), primary screen, biochemical, fluorescence polarization, human fibrin, Tn7 probe. Fibrinogen beta chain (Homo sapiens), P02675. FP displacement of FITC-Tn7 peptide from fibrin DD(E); 0% = median of compound wells per plate. inhibition, % at 8.3 µM. actives 0.13% (n = 370,000). AID 720508, 2013;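 active means inhibition above the mean of compounds falling within the control limits plus 3 SD of them, cut at about 14% in these data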
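Assay system: Fibrin-DD(E) protein isolated from polymerized human fibrin clots; read-out basis: percent inhibition; medium: Tris/NaCl/CaCl2 buffer, pH 7.8; signal: FP measurement; incubation: 10 min plus 3 h, room temperature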
ADAM10 confirm: human ADAM10 inhibitors, confirmation, biochemical, QFRET, triplicate; shares compounds with ADAM10 inh; ADAM10 QFRET peptide cleavage, EDANS fluorescence; inhibition, % at 6.95 µM; actives 1% (n = 2,100); AID 743208, 2013;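 active means inhibition above about 20% chosen separately for each screening run, limit read from the data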
ADAM17 counter: ADAM17 inhibitors, counter-screen for ADAM10 exosite inhibitor project, biochemical, QFRET, high throughput | shares compounds with ADAM10 inh | ADAM17 QFRET peptide cleavage, EDANS fluorescence | inhibition, % at 6.95 µM | actives 0.5% (n = 2,100);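 active means mean triplicate inhibition above the solvent-only control wells' mean plus 3 SD, cut at about 12% in these data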
ADAM10 ctr: ADAM10 inhibitors, counter-screen for ADAM17 exosite inhibitor project, biochemical, FRET, human ADAM10. inhibition, % at 6.95 µM. recombinant ADAM10, EDANS/DABCYL FRET peptide cleavage, 3 h. AID 743256, 2014. actives 47% (n = 2,900). shares compounds with ADAM17 inh;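 active means mean inhibition over the triplicate runs exceeds the activity threshold set in the earlier primary screen, cut at about 20% in these data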
ADAM17 confirm: ADAM17 inhibitors, hit retest, confirmation, biochemical, QFRET peptide cleavage | shares compounds with ADAM17 inh | inhibition, % at 6.95 µM | recombinant ADAM17, EDANS/DABCYL QFRET peptide cleavage | actives 65% (n = 2,900) | AID 743257, 2014;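 active means mean inhibition across replicates above the hit cutoff set in the primary screen, cut at about 8.5% in these data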
A number is an active result; n = inactive; x = no result shown. Shown are actives, neighbours in structure and some others; about 1.6% of the full set was active somewhere.

SMILES | ADAM17 inh | MT1-MMP act inh | ADAM10 inh | DDE Tn6 FP inh | Tn7 DDE FP | ADAM10 confirm | ADAM17 counter | ADAM10 ctr | ADAM17 confirm
Cc1onc(-c2c(F)cccc2Cl)c1C(=O)Nc1cc(S(=O)(=O)N2CCCCC2)ccc1O | 11.7 | n | 27.2 | n | n | n | n | 40.0 | 17.8
Cc1ccccc1NC(=O)c1nc[nH]c1C(=O)NCc1ccccc1 | n | n | n | n | n | x | x | x | x
C=C(C)COc1ccc(-c2[nH]ncc2-c2ccccc2OC)c(O)c1 | 18 | n | 29 | n | n | n | n | 37 | 19
CCc1ccc(-c2cn(C3CCCCC3)c(=S)[nH]2)cc1 | 9.6 | n | 28.8 | n | n | n | n | n | n
O=C(Nc1cccc2ccccc12)c1ccc(OC(=S)N2CCOCC2)cc1 | 9.7 | n | 21.3 | n | n | n | n | n | 11.3
N#CCSc1nnc(COc2cccc3ccccc23)n1-c1ccccc1 | n | n | n | n | n | x | x | x | x
Cc1cc(C)cc(NC(=O)C(OC(=O)c2cccs2)c2ccccc2)c1 (configuration not stated) | 11 | n | 21 | n | n | n | n | n | n
OC[C@@H]1CN(Cc2ccccc2)C[C@H](n2cnc3c(NCc4ccc(F)cc4)ncnc32)O1 | n | n | n | n | n | x | x | x | x
Cc1ccccc1NC(=O)CSc1nnc(-c2cc(-c3ccccc3)n[nH]2)n1N | n | x | n | n | n | x | x | x | x
Cn1c(SC2CCCC2)nnc1-c1ccco1 | n | x | n | n | n | x | x | x | x
C=CCC[C@@H](Cc1ccc(F)cc1)C(=O)OC[C@@H](Cc1c[nH]c2ccccc12)NC(=O)[C@H](CC=C)CC(=O)N(CCO)Cc1ccccc1 | 17 | n | 40 | n | n | n | n | 69 | 26
C[C@H]1COc2cc(N3CCCC3)ccc2S(=O)(=O)N1C | n | x | n | n | n | x | x | x | x
C[C@H]1[C@@H](NC(=O)C2CCC2)CC[C@@]23CCCN2C(=O)CCC[C@@H]13 | n | x | n | n | n | x | x | x | x
Cc1cc(C(=O)COC(=O)c2ccc(O)cc2)c(C)n1CC1COc2ccccc2O1 (configuration not stated) | 19.7 | n | 26.0 | n | n | n | n | n | n
N#Cc1ccc(/C=C2\CC3(OC(=O)c4cccc(F)c4)CCCN2C3)cc1 (configuration not stated) | n | x | n | n | n | x | x | x | x
C=CC[C@H](CC(=O)N(CCO)Cc1ccccc1)C(=O)N[C@@H](COC(=O)[C@@H](CC=C)Cc1ccc(F)cc1)Cc1c[nH]c2ccccc12 | 14 | n | 37 | n | n | n | n | 45 | 25
CC(C)[C@H](NC(=O)c1ccc(Cl)cc1Cl)C(=O)N1CCC[C@H]1C(=O)NCCc1ccccc1Cl | n | x | n | n | n | x | x | x | x
COC(=O)C1CN(Cc2cn(Cc3ccc(C)cc3)nn2)CCS(=O)(=O)N1Cc1ccc(F)cc1 (configuration not stated) | n | x | n | n | n | x | x | x | x
O=C1C=C(c2cccc(Cl)c2O)C[C@@H](c2ccc(Cl)cc2)C1 | 14 | n | 22 | n | n | n | n | 22 | 13
CCCCNS(=O)(=O)CC1NCc2cc(F)ccc21 (configuration not stated) | n | x | n | n | n | x | x | x | x
S=C(NN=C1CCCCC1=NNC(=S)N1CCOCC1)N1CCOCC1 | n | x | n | n | n | x | x | x | x
Cc1ccc(NS(=O)(=O)c2ccc(C)c(NC(=O)c3ccc(S(=O)(=O)N4CCCCCC4)cc3)c2)c(C)c1 | 8.8 | n | 23 | n | n | n | n | 46 | 24
c1ccc(CN2CCC(Nc3nc(-c4ccccc4)nc4ccccc34)CC2)cc1 | 8.9 | n | 20.9 | n | n | n | n | 21.8 | 14.8
CSc1ccccc1OCc1cc(C(=O)N2CCc3[nH]cnc3C2c2ccccn2)no1 (configuration not stated) | 10.9 | n | 25.3 | n | n | n | n | n | n
Cc1ccc(S(=O)(=O)N(C)C[C@H]2Oc3cc(Br)ccc3S(=O)(=O)N([C@H](C)CO)C[C@H]2C)cc1 | 17 | n | 31 | n | n | n | n | n | n
SMILES | ADAM17 inh | MT1-MMP act inh | ADAM10 inh | DDE Tn6 FP inh | Tn7 DDE FP | ADAM10 confirm | ADAM17 counter | ADAM10 ctr | ADAM17 confirm
COCC(C)n1c(SCc2nc(N)nc(Nc3ccccc3C)n2)nc2ccccc2c1=O (configuration not stated) | n | n | n | n | n | x | x | x | x
C[C@@H]1COc2cccc(NCCCN3CCOCC3)c2S(=O)(=O)N1 | n | x | n | n | n | x | x | x | x
O=C(COC(=O)CCCOc1ccc(Cl)cc1Cl)Nc1cccc(Cl)c1 | 12.8 | n | 23.0 | n | n | n | n | 37.7 | 20.2
Cc1cc(C)c(-c2cc(NC(=O)COC(=O)c3ccc(C#N)cc3)n(-c3ccccc3)n2)cc1C | 9.1 | n | 22.5 | n | n | n | n | 22.3 | 13.0
CC(=O)CC[C@@H]1CC[C@]2(CCCN(C(=O)C3CCCCC3)C2)O1 | n | x | n | n | n | x | x | x | x
CC(C)(C)OC(=O)NCCCC[C@H](NC(=O)c1nc[nH]c1C(=O)NCC(=O)OCc1ccccc1)C(=O)OC(C)(C)C | 11 | n | 24 | n | n | n | n | 25 | 18
CSCCC(NC(=O)c1ccccc1)C(=O)OCC(=O)Nc1ccc(C)c(Cl)c1 (configuration not stated) | n | n | 32.4 | n | n | n | n | x | x
Cc1cc(Cn2nc(-c3ccccc3)cc2C(=O)NCc2cccc(Br)c2)on1 | 11 | n | 37 | n | n | n | n | 24 | 16
C=CC(=O)N1C/C(=C/c2ccc(F)cc2)C(=O)/C(=C\c2ccc(F)cc2)C1 | 10.6 | n | 20.2 | n | n | n | n | 21.1 | 14.2
